Experimental findings from PubChem BioAssay are described below.

The structures appear in SMILES notation. Activity calls are given as the source filed them.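 The calls were made as follows, unless noted: active = viability at or under a set limit in both replicates, limit being median viability minus 3 SD (cut at about 48% in these data, passing the limit was not always enough); inconclusive = at or under the limit in just one replicate; inactive = at or above the limit in both replicates.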

The nature of experiment [1]: Her2 expression decrease, cell viability multiplex – SKBR3 breast tumor cells, AlphaScreen, ATP viability, primary screen (AID 461;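 active = Her2 level under about 52% in both replicate screens, with viability over 70% of control, limit read from the data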;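 as to Her2 level: lower value means less Her2 protein in the cells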;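 as to viability: percent of carrier control wells set as 100% viability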). The following applies: SKBR3 Her2 protein level, 18-24 h, measured here: SKBR3 viability, ATP luminescence, at 10 µM. (In general: Alpha assays give light when donor and acceptor beads are brought close together.)
Experiment [2] deals with Receptor tyrosine-protein kinase erbB-2 (Homo sapiens) (UniProt P04626). Described as above. Conditions: 18-24 h, at 10 µM, stronger effect = lower value.
Chain of Receptor tyrosine-protein kinase erbB-2 (Homo sapiens) (P04626 whole entry, looked up): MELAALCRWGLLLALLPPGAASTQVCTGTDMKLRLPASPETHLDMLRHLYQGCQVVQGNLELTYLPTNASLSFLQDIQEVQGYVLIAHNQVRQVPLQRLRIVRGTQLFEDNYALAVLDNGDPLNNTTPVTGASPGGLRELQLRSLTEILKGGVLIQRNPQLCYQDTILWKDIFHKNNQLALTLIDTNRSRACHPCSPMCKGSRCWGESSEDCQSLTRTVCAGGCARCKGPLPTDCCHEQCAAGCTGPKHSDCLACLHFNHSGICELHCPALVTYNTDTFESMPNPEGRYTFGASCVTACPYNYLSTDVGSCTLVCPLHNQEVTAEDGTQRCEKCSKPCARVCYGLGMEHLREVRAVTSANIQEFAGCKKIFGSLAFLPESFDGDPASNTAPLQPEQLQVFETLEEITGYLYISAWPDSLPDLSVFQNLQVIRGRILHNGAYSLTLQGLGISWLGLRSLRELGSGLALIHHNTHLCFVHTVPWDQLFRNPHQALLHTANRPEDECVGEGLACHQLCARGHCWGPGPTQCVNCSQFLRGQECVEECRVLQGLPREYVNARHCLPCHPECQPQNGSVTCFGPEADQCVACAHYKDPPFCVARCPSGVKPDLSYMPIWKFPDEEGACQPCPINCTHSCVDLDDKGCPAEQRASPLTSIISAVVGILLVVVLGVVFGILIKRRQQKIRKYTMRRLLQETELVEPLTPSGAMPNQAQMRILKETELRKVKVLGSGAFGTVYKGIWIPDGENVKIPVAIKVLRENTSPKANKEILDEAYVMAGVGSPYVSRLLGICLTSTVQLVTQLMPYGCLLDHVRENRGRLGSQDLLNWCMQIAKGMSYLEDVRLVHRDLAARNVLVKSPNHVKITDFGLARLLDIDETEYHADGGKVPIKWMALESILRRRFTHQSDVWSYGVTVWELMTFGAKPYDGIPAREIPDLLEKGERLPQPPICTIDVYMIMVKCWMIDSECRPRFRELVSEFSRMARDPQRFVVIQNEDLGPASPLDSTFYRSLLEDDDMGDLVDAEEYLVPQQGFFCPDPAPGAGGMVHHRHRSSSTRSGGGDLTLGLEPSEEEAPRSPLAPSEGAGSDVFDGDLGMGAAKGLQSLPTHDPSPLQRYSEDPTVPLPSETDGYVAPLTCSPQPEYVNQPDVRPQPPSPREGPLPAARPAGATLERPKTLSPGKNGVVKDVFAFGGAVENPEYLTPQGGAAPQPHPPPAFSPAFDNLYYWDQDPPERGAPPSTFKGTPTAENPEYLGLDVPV
Experiment [3] can be described thus: reduced viability of SK-BR-3 breast cancer cells – cell-based, 24 h, human, pilot screen (AID 572;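 active = viability at or below 10% of carrier control in both of two separate runs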;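 also: compound exposure lasted between 18 and 24 h rather than exactly 24 h; 100% = carrier-treated control wells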). Conditions: SK-BR-3 viability, CellTiter-Glo luminescence, at 10 µM, stronger effect = lower value. A general note: In ATP-based viability assays light output follows the ATP content of the culture.
Experiment [4] can be described thus: HUVEC growth inhibition – cell-based, human, primary screen (AID 575;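 active = viability at or below 30% in both replicate assays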;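 also: 100% = median of untreated cell wells with 0.1% DMSO on each plate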). The following applies: HUVEC proliferation, CellTiter-Glo luminescence, 72 h; at 10 µM; stronger effect = lower value. An outline of the steps:
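System – primary HUVEC, no more than 12 passages · Medium – Low-serum (2% FBS) EBM, supplemented · Times – 72 h exposure, 37 °C, 5% CO2, 30 min RT equilibration · Measured by – luminescent ATP assay · Read-out – % viability relative to median vehicle-well signal on each plate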

Experiment [5] can be described thus: H69AR cell proliferation blockers – human, duplicate replicates, primary screen (AID 580).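 Also: 100% = mean luminescence of untreated wells and 0% = no signal.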 Conditions: H69AR lung tumor cells viability, ATP luminescence, 72 h; at 10 µM; stronger effect = lower value.
The nature of experiment [6]: MRP1 drug-resistance reversers in H69AR cells – cell-based, doxorubicin co-treatment, pilot screen (AID 601;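 active = viability loss from added drug above about 55%, and viability with drug at most 40%, in both replicates, limit read from the data, passing the limit was not always enough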). The following applies: CellTiter-Glo, 72 h, at 10 µM; for differential viability (reversal): stronger effect = higher value.
Experiment [7] in a line: yeast transport mutant growth inhibition pilot in 384-well plates, post-Golgi transport modulator project (AID 636; in the data active = inhibition above about 31%). Conditions: absorbance 615 nm, about 18 h, stronger effect = higher value.
Experiment [8] can be described thus: growth suppression of yeast trafficking mutant, preliminary HTS, modulators of trafficking downstream of Golgi apparatus project, 1536-format plate, OD 615 nm (AID 637; in the data active = inhibition above about 30%). The following applies: yeast transport mutant growth, absorbance 615 nm, 18 h; stronger effect = higher value.
Setting [9] is: H69AR cells + 2 uM doxorubicin, measured here: viability with 2 uM doxorubicin, stronger effect = lower value.
The mark [10] stands for this setting: H69AR cells, compound alone cytotoxicity.

The term viability denotes a read-out of living cells in per cent, often relative to untreated cells. Usually inhibition stands for the drop in the measured response relative to a control, in per cent. Turning to `C[C@H](NC(=O)Nc1ccccc1F)C(=O)O`, the viability in experiment [1] was 100%; in experiment [3], 100% (inactive); in experiment [4], 101% (inactive); in experiment [5], 100% (inactive); in experiment [6] (setting [9]), 115%; in experiment [6] (setting [10]), 100%. In addition, the Her2 level in experiment [2] is 96% (inactive). In addition, in experiment [6] (H69AR cells + 2 uM doxorubicin), the differential viability (reversal) is -14.3% (inactive). Also, the inhibition in experiment [7] is -3.42% (inactive); in experiment [8], 4.43% (inactive).
As to `COc1cc(C)nc(NS(=O)(=O)c2ccc(C)cc2)n1`, the viability in experiment [1] was 122%; in experiment [3], 122% (inactive); in experiment [4] it was 98.5% (inactive); in experiment [5], 84.9% (inactive); in experiment [6] (setting [9]), 86.2%; in experiment [6] (setting [10]), 84.9%. For the same molecule, the Her2 level in experiment [2] is 88% (inactive). Further, the differential viability (reversal) in experiment [6] (H69AR cells + 2 uM doxorubicin) is -1.31% (inactive). Also, the inhibition was -3.82% (inactive) in experiment [7] and 0.65% (inactive) in experiment [8].
As to `COc1ccc2c(c1)[nH]c1c(=O)n(CC3CCCO3)cnc12` (stereo not given), the viability was 86% in experiment [1]; 86% (inactive) in experiment [3]; 97.2% (inactive) in experiment [4]; 90.5% (inactive) in experiment [5]; 94.9% in experiment [6] (setting [9]); 90.5% in experiment [6] (setting [10]). Also, the Her2 level in experiment [2] was 94% (inactive). Further, the differential viability (reversal) in experiment [6] (H69AR cells + 2 uM doxorubicin) is -4.4% (inactive). The inhibition in experiment [7] is -3.42% (inactive); in experiment [8] it was -6.39% (inactive).
`Cc1cc(C)c(C)c(OCC(=O)NCC2CCCO2)c1` (stereo not given): the viability is 85% in experiment [1]; 85% (inactive) in experiment [3]; 102% (inactive) in experiment [4]; 100% (inactive) in experiment [5]; 91.9% in experiment [6] (setting [9]); 100% in experiment [6] (setting [10]). For the same molecule, the Her2 level in experiment [2] was 85.5% (inactive). The differential viability (reversal) in experiment [6] (H69AR cells + 2 uM doxorubicin) was 8.32% (inactive). Moreover, the values for the inhibition in experiment [7] and in experiment [8] were -3.38% (inactive) and 0.16% (inactive), respectively.
As for `Cc1ccccc1CN1CCN(CC(=O)NCc2ccccc2)C1=O`, the viability in experiment [1] is 113%; in experiment [3], 113% (inactive); in experiment [4], 97.9% (inactive); in experiment [5] it was 89.9% (inactive); in experiment [6] (setting [9]), 83%; in experiment [6] (setting [10]), 89.9%. Further, the Her2 level in experiment [2] is 117% (inactive). Besides, the differential viability (reversal) in experiment [6] (H69AR cells + 2 uM doxorubicin) is 6.96% (inactive). The inhibition is -5.32% (inactive) in experiment [7] and 2.79% (inactive) in experiment [8].
As to `O=C1c2ccccc2C(=O)N1C/C=C/c1ccccc1`, the viability in experiment [1] was 81%; in experiment [3], 81% (inactive); in experiment [4], 78.2% (inactive); in experiment [5], 96.7% (inactive); in experiment [6] (setting [9]) it was 89.5%; in experiment [6] (setting [10]), 96.7%. In experiment [2], the Her2 level was 75% (inactive). In experiment [6] (H69AR cells + 2 uM doxorubicin), the differential viability (reversal) is 7.29% (inactive). Also, the inhibition is -3.47% (inactive) in experiment [7] and -1.29% (inactive) in experiment [8].
`NC(=O)CSc1nnc(-c2cnccn2)n1-c1ccccc1`: the viability in experiment [1] is 114%; in experiment [3] it was 114% (inactive); in experiment [4] it was 103% (inactive); in experiment [5], 89.8% (inactive); in experiment [6] (setting [9]), 82.5%; in experiment [6] (setting [10]), 89.8%. Also, the Her2 level in experiment [2] is 97% (inactive). Further, the differential viability (reversal) in experiment [6] (H69AR cells + 2 uM doxorubicin) was 7.27% (inactive). The inhibition in experiment [7] is -5.07% (inactive); in experiment [8], 1.13% (inactive).
For `C=CCOc1ccc(C2C(C(=O)c3ccco3)=C(O)C(=O)N2Cc2cccnc2)cc1` (stereo not given), the viability in experiment [1] was 108%; in experiment [3], 108% (inactive); in experiment [4] it was 119% (inactive); in experiment [5], 90.9% (inactive); in experiment [6] (setting [9]), 88%; in experiment [6] (setting [10]), 90.9%. Moreover, the Her2 level in experiment [2] was 89.5% (inactive). For the same molecule, the differential viability (reversal) in experiment [6] (H69AR cells + 2 uM doxorubicin) was 2.87% (inactive). The inhibition in experiment [7] was -1.71% (inactive); in experiment [8], 8.69% (inactive).
In the case of `COc1ccc(NC(=O)Nc2ccc(C)cc2OC(F)F)cc1OC`, the viability in experiment [1] is 95%; in experiment [3], 95% (inactive); in experiment [4], 88% (inactive); in experiment [5], 93% (inactive); in experiment [6] (setting [9]), 86.1%; in experiment [6] (setting [10]), 93%. Besides, the Her2 level in experiment [2] is 79.5% (inactive). Besides, the differential viability (reversal) in experiment [6] (H69AR cells + 2 uM doxorubicin) is 6.81% (inactive). Also, the values for the inhibition in experiment [7] and in experiment [8] were -3.95% (inactive) and -6.67% (inactive), respectively.
As for `O=C(CN1CCCN(S(=O)(=O)c2ccc(Br)cc2)CC1)Nc1ccc2cn[nH]c2c1`, the viability was 106% in experiment [1]; 106% (inactive) in experiment [3]; 73.1% (inactive) in experiment [4]; 7.15% (active) in experiment [5]; 20.5% in experiment [6] (setting [9]); 7.15% in experiment [6] (setting [10]). Moreover, in experiment [2], the Her2 level was 109% (inactive). Moreover, the differential viability (reversal) in experiment [6] (H69AR cells + 2 uM doxorubicin) was -13.3% (inactive). Further, the inhibition was -2.37% (inactive) in experiment [7] and 2.79% (inactive) in experiment [8].
Regarding `CCNC(=O)CC(=O)Nc1ccccc1C(=O)O`, the viability in experiment [1] is 104%; in experiment [3], 104% (inactive); in experiment [4], 125% (inactive); in experiment [5], 103% (inactive); in experiment [6] (setting [9]), 96.9%; in experiment [6] (setting [10]), 103%. Further, in experiment [2], the Her2 level was 99.5% (inactive). In addition, in experiment [6] (H69AR cells + 2 uM doxorubicin), the differential viability (reversal) is 5.93% (inactive). The inhibition in experiment [7] is -5.95% (inactive); in experiment [8], -2.67% (inactive).
With `Cc1cc(C)cc(NS(=O)(=O)c2ccc3[nH]cc(C(=O)NCc4ccco4)c(=O)c3c2)c1`, the viability in experiment [1] is 97%; in experiment [3] it was 97% (inactive); in experiment [4], 19% (active); in experiment [5], 41.1% (active); in experiment [6] (setting [9]) it was 77%; in experiment [6] (setting [10]), 41.1%. Further, the Her2 level in experiment [2] is 87% (inactive). Also, the differential viability (reversal) in experiment [6] (H69AR cells + 2 uM doxorubicin) was -35.9% (inactive). Moreover, the inhibition in experiment [7] was -5.39% (inactive); in experiment [8], 1.45% (inactive).
On to `N#CCCn1ccc(NC(=O)c2ccc(Cl)cc2)n1`, for which the viability in experiment [1] is 79%; in experiment [3], 79% (inactive); in experiment [4], 102% (inactive); in experiment [5] it was 97% (inactive); in experiment [6] (setting [9]), 88.1%; in experiment [6] (setting [10]) it was 97%. Also, in experiment [2], the Her2 level was 87.5% (inactive). In experiment [6] (H69AR cells + 2 uM doxorubicin), the differential viability (reversal) is 8.88% (inactive). The inhibition in experiment [7] is -5.27% (inactive); in experiment [8] it was -0.66% (inactive).
Consider `CCC(C)NC(=O)C1(C)CCC(=O)N1Cc1ccccc1OC` (stereo not given), for which the viability in experiment [1] is 100%; in experiment [3], 100% (inactive); in experiment [4], 99.8% (inactive); in experiment [5], 95.3% (inactive); in experiment [6] (setting [9]) it was 95%; in experiment [6] (setting [10]) it was 95.3%. In experiment [2], the Her2 level is 95% (inactive). The differential viability (reversal) in experiment [6] (H69AR cells + 2 uM doxorubicin) was 0.27% (inactive). Also, the results for the inhibition in experiment [7] and in experiment [8] were -5.07% (inactive) and 1.31% (inactive), respectively.
